Experimental data as given in ChEMBL document CHEMBL1138035, “Antitumor agents. 250. Design and synthesis of new curcumin analogues as potential anti-prostate cancer agents” (J Med Chem, 2006).

How the values were obtained:
LNCaP [1] = experiment: Cytotoxicity against human LNCaP cell line; type: functional, cell-based
PC-3 [2] = experiment: Cytotoxicity against human PC3 cell line; type: functional, cell-based; conditions: Homo sapiens, PC-3; read-out: IC50
[3] = biological target: T1, Androgen receptor (Homo sapiens) (UniProt P10275); experiment: Antiandrogenic activity against human LNCaP cell line by AR transactivation assay in presence of […] at 5 uM; type: functional, cell-based
T1 sequence (whole entry): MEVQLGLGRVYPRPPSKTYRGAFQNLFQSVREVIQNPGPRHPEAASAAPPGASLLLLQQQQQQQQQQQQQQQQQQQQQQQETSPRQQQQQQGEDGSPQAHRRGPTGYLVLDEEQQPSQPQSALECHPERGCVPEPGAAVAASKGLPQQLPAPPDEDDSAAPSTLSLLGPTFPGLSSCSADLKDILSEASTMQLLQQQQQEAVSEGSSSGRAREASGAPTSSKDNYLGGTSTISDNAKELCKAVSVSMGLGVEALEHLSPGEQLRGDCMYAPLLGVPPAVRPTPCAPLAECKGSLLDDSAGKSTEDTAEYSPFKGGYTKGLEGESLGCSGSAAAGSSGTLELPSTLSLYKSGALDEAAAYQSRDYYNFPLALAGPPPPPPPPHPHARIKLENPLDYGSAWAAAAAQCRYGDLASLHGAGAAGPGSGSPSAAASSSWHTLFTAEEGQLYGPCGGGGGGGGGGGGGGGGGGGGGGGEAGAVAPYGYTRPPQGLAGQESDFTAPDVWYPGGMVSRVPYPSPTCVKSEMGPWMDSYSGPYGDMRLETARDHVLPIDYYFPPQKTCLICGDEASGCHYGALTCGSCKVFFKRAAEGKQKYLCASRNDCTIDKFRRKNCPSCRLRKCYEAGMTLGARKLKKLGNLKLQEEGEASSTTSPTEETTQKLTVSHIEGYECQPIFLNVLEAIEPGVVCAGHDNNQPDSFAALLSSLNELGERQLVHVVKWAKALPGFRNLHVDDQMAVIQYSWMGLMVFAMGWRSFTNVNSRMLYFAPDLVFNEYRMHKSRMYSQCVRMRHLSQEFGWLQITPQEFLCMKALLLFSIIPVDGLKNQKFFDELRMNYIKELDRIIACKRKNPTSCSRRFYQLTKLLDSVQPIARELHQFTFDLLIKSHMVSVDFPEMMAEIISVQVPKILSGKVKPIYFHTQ
Procedure, shortened: (§1)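 LNCaP cells (endogenous mutant AR), kept in RPMI with 10% fetal calf serum and antibiotics, were plated 48 h before transfection. They were transfected for 5 h (SuperFect) with MMTV-luciferase reporter plus pRL-SV40 internal control, then moved to RPMI with 10% charcoal dextran-stripped serum. After 24 h, cells got 1 nM DHT plus compound for 24 h. Read-out was dual luciferase normalized to the internal control, as % of DHT-alone transactivation.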

[4] = biological target: T1, Androgen receptor (Homo sapiens); experiment: Antiandrogenic activity against human PC3 cell line transfected with wild-type AR by AR transactivation assay in presence of […] at 5 uM; type: functional, cell-based; conditions: PC-3
Procedure, shortened: (§2)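 PC-3 host cells (no functional AR), kept in DMEM with 10% fetal calf serum and antibiotics, were plated 24 h before transfection. They were transfected for 5 h (SuperFect) with wild-type AR plasmid pSG5AR, MMTV-luciferase reporter and pRL-SV40 control, then moved to DMEM with 10% charcoal-stripped serum. After 24 h, cells got 1 nM DHT plus compound for 24 h. Dual-luciferase signal was normalized to the internal control and given as % of DHT-only.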

LNCaP [5] = experiment: Inhibition of growth of human LNCaP cell line at 20 ug/ml; type: functional
Procedure, shortened: (§3)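 Growth assay in human prostate cancer cells (LNCaP in RPMI, PC-3 in DMEM, each with 10% fetal calf serum and antibiotics). Cells were exposed to compound for 2 days. Value is % inhibition of cell growth at 20 μg/ml. Variation between replicate experiments was ≤5%.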

PC-3 [6] = experiment: Inhibition of growth of human PC3 cell line at 20 ug/ml; type: functional; procedure, shortened: as §3
[7] = biological target: T1, Androgen receptor (Homo sapiens); experiment: Antiandrogenic activity against human LNCaP cell line by AR transactivation assay in presence of […] at 3 uM; type: functional, cell-based; procedure, shortened: as §1
[8] = biological target: T1, Androgen receptor (Homo sapiens); experiment: Antiandrogenic activity against human PC3 cell line transfected with wild-type AR by AR transactivation assay in presence of […] at 3 uM; type: functional, cell-based; conditions: PC-3; procedure, shortened: as §2

| SMILES | IC50 (LNCaP [1]) | IC50 (PC-3 [2]) | other results |
| --- | --- | --- | --- |
| CCOC(=O)CC/C(C(C)=O)=C(O)\C=C\c1ccc(O)c(OC)c1 | 51.5 µM | 43.7 µM | – |
| COc1ccc(/C=C/C(=O)C(/C=C/CO)=C(O)/C=C/c2ccc(OC)c(OC)c2)cc1OC | 0.2 µM | 1.3 µM | – |
| COc1cc(/C=C/C(=O)/C(C(C)=O)=C(O)/C=C/c2ccc(O)c(OC)c2)ccc1O | 8.8 µM | 23.4 µM | – |
| CCOC(=O)CC\C(C(=O)/C=C/C=C/c1ccc(O)c(OC)c1)=C(O)/C=C/C=C/c1ccc(O)c(OC)c1 | 3.1 µM | 6.4 µM | – |
| COc1ccc(/C=C/C(=O)C(/C=C/C#N)=C(O)/C=C/c2ccc(OC)c(OC)c2)cc1OC | 0.2 µM | 0.7 µM | Activity [3]: 42%; Activity [4]: 68% |
| O=C(/C=C(O)/C=C/c1ccc(CO)o1)/C=C/c1ccc(CO)o1 | – | – | inhibition at 20 µg/mL (LNCaP [5]): 37%; inhibition at 20 µg/mL (PC-3 [6]): 37% |
| CCOC(=O)CCC(F)(C(=O)/C=C/c1ccc(O)c(OC)c1)C(=O)/C=C/c1ccc(O)c(OC)c1 | 6.3 µM | 9.8 µM | – |
| COc1ccc(/C=C/C(=O)NC(=O)/C=C/c2ccc(OC)c(OC)c2)cc1OC | 2.2 µM | > 10 µM | inhibition at 20 µg/mL (PC-3 [6]): 36% |
| COc1cc(OC)c(OC)cc1/C=C/C(=O)/C=C(O)/C=C/c1ccc(OC)c(OC)c1 | 8.6 µM | 8.2 µM | – |
| CCOc1ccc(/C=C/C(=O)/C=C(O)/C=C/c2ccc(OCC)c(OC)c2)cc1OC | 6.5 µM | 20.3 µM | – |
| COc1ccc(/C=C/C(=O)/C=C(O)/C=C/c2ccc(OC)c(C)c2)cc1C | 7.7 µM | > 27.4 µM | inhibition at 20 µg/mL (PC-3 [6]): 44% |
| COc1ccc(/C=C/C(=O)/C=C(O)/C=C/c2ccc(OC)c(O)c2)cc1O | 10.9 µM | 8.6 µM | – |
| COc1ccc(CCC(=O)CC(O)CCc2ccc(OC)c(OC)c2)cc1OC (stereo not drawn) | 10.8 µM | – | inhibition at 20 µg/mL (PC-3 [6]): 33% |
| COc1ccc(/C=C/C(=O)CC(O)/C=C/c2ccc(OC)c(OC)c2)cc1OC (stereo not drawn) | 17.7 µM | 18.4 µM | – |
| CCO/C(O)=C/C=C(C(=O)/C=C/c1ccc(OC2CCCCO2)c(OC)c1)C(=O)/C=C/c1ccc(OC2CCCCO2)c(OC)c1 (stereo not drawn) | 2.6 µM | 3.1 µM | Activity [7]: 54%; Activity [8]: 46% |
| COc1ccc(/C=C/C(O)=C/C(C)=O)c(OC)c1 | 9.9 µM | 12.3 µM | – |
| COc1ccc(/C=C/C(O)=C/C(C)=O)cc1O | 5.3 µM | 6.1 µM | – |
| COc1cc(/C=C/C(O)=C/C(=O)/C=C/c2cccs2)ccc1O | 6.3 µM | 7.7 µM | – |
| COc1ccc(/C=C/C(=O)C(C)(F)C(=O)/C=C/c2ccc(OC)c(OC)c2)cc1OC | 6.4 µM | 4.6 µM | – |
| COc1ccc(/C=C/C(=O)/C=C(O)/C=C/c2ccc(OC)c(OC)c2OC)c(OC)c1OC | 4.8 µM | 8.1 µM | – |
| COc1cc(/C=C/C(O)=C/C(C)=O)ccc1O | 6.2 µM | 8 µM | – |
| COc1cc(/C=C/C(O)=C/C(=O)/C=C/c2ccc[nH]2)ccc1O | 13.6 µM | 15.4 µM | – |
| COc1cc(/C=C/C(=O)/C=C(O)/C=C/c2ccc(OCC=C(C)C)c(OC)c2)ccc1OCC=C(C)C | 6.1 µM | > 19.8 µM | inhibition at 20 µg/mL (PC-3 [6]): 41% |
